Laboratory results: PMC2717697 (The Journal of General Physiology, 2009)
Numbering of substitutions follows the chain as printed.

Experiments:
Assay type in all cases: cell-based
wild-type CNGA1 channels = target: T1, wild-type CNGA1 channels (Bos taurus, UniProt Q00194)
T1 sequence (Q00194 1-690): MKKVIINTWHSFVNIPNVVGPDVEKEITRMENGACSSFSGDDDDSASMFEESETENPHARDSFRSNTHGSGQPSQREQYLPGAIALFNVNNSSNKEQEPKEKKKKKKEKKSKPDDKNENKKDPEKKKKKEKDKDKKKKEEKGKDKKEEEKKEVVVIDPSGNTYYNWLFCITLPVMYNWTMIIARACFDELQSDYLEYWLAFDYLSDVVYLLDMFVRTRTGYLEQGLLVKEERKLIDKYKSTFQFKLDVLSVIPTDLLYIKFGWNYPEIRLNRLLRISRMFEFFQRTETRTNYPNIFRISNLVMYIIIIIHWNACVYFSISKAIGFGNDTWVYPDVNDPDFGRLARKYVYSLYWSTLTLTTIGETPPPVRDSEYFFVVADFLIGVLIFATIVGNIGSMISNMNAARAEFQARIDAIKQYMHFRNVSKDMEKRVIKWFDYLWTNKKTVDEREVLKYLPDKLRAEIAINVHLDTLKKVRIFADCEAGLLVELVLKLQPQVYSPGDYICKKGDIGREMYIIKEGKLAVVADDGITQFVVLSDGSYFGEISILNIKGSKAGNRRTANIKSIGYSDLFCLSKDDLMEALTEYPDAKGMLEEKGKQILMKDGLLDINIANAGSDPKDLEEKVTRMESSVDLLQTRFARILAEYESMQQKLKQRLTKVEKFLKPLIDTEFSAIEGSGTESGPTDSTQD

[1] = target: T2, E363Q mutant CNGA1 channel (Bos taurus, UniProt Q00194, E363Q)
T2 sequence (Q00194 1-690 E363Q): T1 sequence (Q00194 1-690) with E363Q

[2] = tested on: WT and E363Q CNGA1 channels; settings: fit of Eq. 1 to G-V relations 10 to 200 mV, WT and E363Q together
[3] = target: T2, E363Q mutant CNGA1 channel; assay: Block of E363Q single-channel currents by extracellular Mg^2+
Outline: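 Xenopus laevis oocytes were collagenase-defolliculated, cRNA-injected, and kept at 18°C. […] E363Q single-channel currents were recorded at 120 or −120 mV with or without 0.1 mM extracellular Mg2+, one patch per trace. Filtering was 1 kHz and sampling 10 kHz. Amplitudes are mean ± SEM, n = 5–20.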

[4] = target: T3, wild-type (WT) CNGA1 channel (Bos taurus, UniProt Q00194); assay: Voltage-dependent block by intracellular PhTx, wild type
T3 sequence (Q00194 1-690): T1 sequence (Q00194 1-690)
Outline: (§1)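 WT or mutant CNGA1 cRNA was injected into collagenase-defolliculated Xenopus oocytes. […] I-V curves were taken from −80 mV holding with steps of −200 to 200 mV in 10-mV increments. No-cGMP currents were subtracted as background. Recordings were made with or without 10 µM intracellular PhTx, and fraction unblocked (I/Io) was reported as mean ± SEM, n = 4–6.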

[5] = target: T4, V384A mutant CNGA1 channel (Bos taurus, UniProt Q00194, V384A); assay: Voltage-dependent block by intracellular PhTx, V384A
T4 sequence (Q00194 1-690 V384A): T1 sequence (Q00194 1-690) with V384A
Outline: as §1

[6] = target: T5, I386A mutant CNGA1 channel (Bos taurus, UniProt Q00194, I386A); assay: Voltage-dependent block by intracellular PhTx, I386A
T5 sequence (Q00194 1-690 I386A): T1 sequence (Q00194 1-690) with I386A
Outline: as §1

[7] = target: T6, F387A mutant CNGA1 channel (Bos taurus, UniProt Q00194, F387A); assay: Voltage-dependent block by intracellular PhTx, F387A
T6 sequence (Q00194 1-690 F387A): T1 sequence (Q00194 1-690) with F387A
Outline: as §1

[8] = target: T7, T389A mutant CNGA1 channel (Bos taurus, UniProt Q00194, T389A); assay: Voltage-dependent block by intracellular PhTx, T389A
T7 sequence (Q00194 1-690 T389A): T1 sequence (Q00194 1-690) with T389A
Outline: as §1

[9] = target: T8, I390A mutant CNGA1 channel (Bos taurus, UniProt Q00194, I390A); assay: Voltage-dependent block by intracellular PhTx, I390A
T8 sequence (Q00194 1-690 I390A): T1 sequence (Q00194 1-690) with I390A
Outline: as §1

[10] = read-out: appKd, Boltzmann fit of I/Io at 10 µM intracellular PhTx
[11] = valence of block, Boltzmann fit

**Q.** `Nc1nc2c(ncn2[C@@H]2O[C@@H]3COP(=O)(O)O[C@H]3[C@H]2O)c(=O)[nH]1` [cGMP, cyclic GMP] was tested. Which “valence factor of KL” value (wild-type CNGA1 channels) did it give?
**A.** 0.04

**Q.** And the “Hill coefficient (n)” value (wild-type CNGA1 channels; common to −200 and 200 mV)?
**A.** 1.48 ± 0.03

**Q.** And the “variation of KL” value (wild-type CNGA1 channels; over 400 mV (−200 to 200 mV))?
**A.** twofold

**Q.** And the “valence factor of KL” value [1]?
**A.** −0.1

**Q.** What about the “Hill coefficient (n)” value ([1]; common to 40 and 200 mV) of the same compound?
**A.** 1.44 ± 0.01

**Q.** What about the “Hill coefficient (n)” value [2] of the same compound?
**A.** 1.44 ± 0.06

**Q.** What about the Kd ([2]; read-out: KL) of the same compound?
**A.** 78000 ± 4000 nM

**Q.** What does the source list for `[Mg+2]` [Mg^2+]?
**A.** Ki ([3]; read-out: estimated Ki, −120 mV, estimated from 37% reduction at 100 µM): 170000 nM; reduction of single-channel current amplitude ([3]; −120 mV, 100 µM external Mg^2+): 37%

**Q.** For philanthotoxin [PhTx], which Kd [4, 10] is on record?
**A.** 1600 nM

**Q.** And the Z [4, 11]?
**A.** 2.48 ± 0.07

**Q.** And the Kd [5, 10]?
**A.** 3500 nM

**Q.** What about the Z [5, 11] of the same compound?
**A.** 2.81 ± 0.09

**Q.** What about the Kd [6, 10] of the same compound?
**A.** 830 nM

**Q.** What about the Z [6, 11] of the same compound?
**A.** 2.55 ± 0.07

**Q.** And the Kd [7, 10]?
**A.** 52000 nM

**Q.** And the Z [7, 11]?
**A.** 0.96 ± 0.02

**Q.** What about the Kd [8, 10] of the same compound?
**A.** 1600 nM

**Q.** What about the Z [8, 11] of the same compound?
**A.** 2.25 ± 0.06

**Q.** What about the Kd [9, 10] of the same compound?
**A.** 1200 nM

**Q.** And the Z [9, 11]?
**A.** 2.67 ± 0.08
